In article PMC6170741 (Investigational new drugs, 2018):

Columns and labels:
[1] = Single dose plasma pharmacokinetics in patients; format: in vivo, human; conditions: for Tmax: human, plasma, po, across all doses and regimens
Outline: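 Fasted patients took one oral capsule dose (Cycle 0) before repeat dosing began. Drug was quantified by liquid-liquid extraction and HPLC-MS/MS (range 1–1000 ng/mL; LLOQ 1.00 ng/mL). Non-compartmental analysis gave AUC(0–24) and Cmax, and variability was expressed as CV%.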

[2] = tested on: blood glucose and insulin levels; assay: Pharmacodynamics: insulin after standardized meal, 1,5-anhydroglucitol; format: in vivo, human
[3] = tested on: patients with solid tumors; assay: Clinical activity; format: in vivo, human
[4] = tested on: patients with solid tumors; assay: Phase I safety and tolerability; format: in vivo
AKT3 = conditions: read-out: AKT3 Ki*; cited from earlier work
AKT1 = conditions: read-out: AKT1 Ki*; cited from earlier work
[5] = Repeat dose plasma pharmacokinetics in patients; format: in vivo, human
Outline: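 Fasted patients took oral capsules once daily. Steady-state plasma was sampled up to 24 h post-dose on day 8 (10 and 20 mg cohorts), day 15 (40–150 mg cohorts), day 7 (7-on/7-off) or day 22 (t.i.w.). Dose-reduced patients were sampled at the new dose. Drug was measured by liquid-liquid extraction and HPLC-MS/MS (validated 1–1000 ng/mL; LLOQ 1.00 ng/mL). Parameters were derived non-compartmentally.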

[6] = 75 mg, continuous daily regimen
[7] = any cause, all cohorts, N = 77, CTCAE v3.0
[8] = repeat dose, 75 mg, continuous daily regimen

Q: Which results are given for `Cn1ncc(Cl)c1-c1cc(C(=O)N[C@H](CN)Cc2ccc(F)c(F)c2)oc1Cl` [GSK2141795]?
A: mean variability (CV%) in exposure, AUC(0–24) [1, 6]: 37%; mean variability (CV%) in exposure, Cmax [1, 6]: 62%; Tmax ([1]; Tmax, majority): 2 to 4 h; Tmax ([1]; median time to maximal concentration (Tmax)): 3 to 8 h; insulin levels following a standardized meal, day 15 compared with screening ([2]; 5 patients with matched insulin samples, cycle 1 day 15): Three of the five patients had two-fold greater insulin levels; association of decreased 1,5-AG with GSK2141795 concentrations ([2]; screening vs steady state, linear regression): this association was not consistent across the study or across tumor types; endometrial cancer patients with stable disease (SD) on therapy for more than 6 months ([3]; 75 mg qd): 4 patients; prostate cancer patients with stable disease (SD) on therapy for more than 6 months ([3]; 75 mg qd): 3 patients; partial responses (PRs) ([3]; RP2D 75 mg qd): two partial responses; patients withdrawn due to disease progression ([3]; of 77 enrolled (68%), at study completion): 52 patients; DLTs ([4]; 75 mg qd 7-on/7-off cohort): No DLTs; DLTs ([4]; 75 mg t.i.w. cohort): No DLTs; DLTs ([4]; 100 mg qd 7-on/7-off cohort): Two DLTs, grade 3 hyperglycemia and grade 3 rash; DLTs ([4]; 100 mg qd cohort (exceeded the MTD)): two DLTs, including grade 1 stomatitis that did not resolve, leading to a treatment delay of >14 days, as well as grade 4 hypoglycemia; DLTs ([4]; 100 mg t.i.w. cohort): No DLTs; DLTs ([4]; 150 mg qd cohort (exceeded the MTD)): two DLTs of grade 3 hyperglycemia; maximum tolerated dose (MTD) ([4]; 7-on/7-off schedule): 75 mg; hyperglycemia, patients ([4]; all cohorts): 22%; rash, patients ([4]; all cohorts): 22%; patients with DLTs ([4]; all cohorts, cycle 1): 7 patients; Abdominal pain, Grade 1 [4, 7]: 13 (17) n (%); Abdominal pain, Grade 2 [4, 7]: 4 (5) n (%); Abdominal pain, Grade 3 [4, 7]: 3 (4) n (%); Abdominal pain, Grade 4 [4, 7]: 0 n (%); Abdominal pain, Total [4, 7]: 20 (26) n (%); Back pain, Grade 1 [4, 7]: 11 (14) n (%); Back pain, Grade 2 [4, 7]: 3 (4) n (%); Back pain, Grade 3 [4, 7]: 1 (1) n (%); Back pain, Grade 4 [4, 7]: 0 n (%); Back pain, Total [4, 7]: 15 (19) n (%); Constipation, Grade 1 [4, 7]: 14 (18) n (%); Constipation, Grade 2 [4, 7]: 3 (4) n (%); Constipation, Grade 3 [4, 7]: 0 n (%); Constipation, Grade 4 [4, 7]: 0 n (%); Constipation, Total [4, 7]: 17 (22) n (%); Cough, Grade 1 [4, 7]: 9 (12) n (%); Cough, Grade 2 [4, 7]: 0 n (%); Cough, Grade 3 [4, 7]: 0 n (%); Cough, Grade 4 [4, 7]: 0 n (%); Cough, Total [4, 7]: 9 (12) n (%); Decreased appetite, Grade 1 [4, 7]: 23 (30) n (%); Decreased appetite, Grade 2 [4, 7]: 6 (8) n (%); Decreased appetite, Grade 3 [4, 7]: 0 n (%); Decreased appetite, Grade 4 [4, 7]: 1 (1) n (%); Decreased appetite, Total [4, 7]: 30 (39) n (%); Diarrhea, Grade 1 [4, 7]: 33 (43) n (%); Diarrhea, Grade 2 [4, 7]: 13 (17) n (%); Diarrhea, Grade 3 [4, 7]: 3 (4) n (%); Diarrhea, Grade 4 [4, 7]: 0 n (%); Diarrhea, Total [4, 7]: 49 (64) n (%); Dizziness, Grade 1 [4, 7]: 12 (16) n (%); Dizziness, Grade 2 [4, 7]: 0 n (%); Dizziness, Grade 3 [4, 7]: 0 n (%); Dizziness, Grade 4 [4, 7]: 0 n (%); Dizziness, Total [4, 7]: 12 (16) n (%); Dysgeusia, Grade 1 [4, 7]: 7 (9) n (%); Dysgeusia, Grade 2 [4, 7]: 1 (1) n (%); Dysgeusia, Grade 3 [4, 7]: 0 n (%); Dysgeusia, Grade 4 [4, 7]: 0 n (%); Dysgeusia, Total [4, 7]: 8 (10) n (%); Dyspnea, Grade 1 [4, 7]: 10 (13) n (%); Dyspnea, Grade 2 [4, 7]: 3 (4) n (%); Dyspnea, Grade 3 [4, 7]: 2 (3) n (%); Dyspnea, Grade 4 [4, 7]: 0 n (%); Dyspnea, Total [4, 7]: 15 (19) n (%); Fatigue, Grade 1 [4, 7]: 21 (27) n (%); Fatigue, Grade 2 [4, 7]: 16 (21) n (%); Fatigue, Grade 3 [4, 7]: 0 n (%); Fatigue, Grade 4 [4, 7]: 1 (1) n (%); Fatigue, Total [4, 7]: 38 (49) n (%); Headache, Grade 1 [4, 7]: 7 (9) n (%); Headache, Grade 2 [4, 7]: 0 n (%); Headache, Grade 3 [4, 7]: 1 (1) n (%); Headache, Grade 4 [4, 7]: 1 (1) n (%); Headache, Total [4, 7]: 9 (12) n (%); Hyperglycemia, Grade 1 [4, 7]: 2 (3) n (%); Hyperglycemia, Grade 2 [4, 7]: 9 (12) n (%); Hyperglycemia, Grade 3 [4, 7]: 5 (6) n (%); Hyperglycemia, Grade 4 [4, 7]: 1 (1) n (%); Hyperglycemia, Total [4, 7]: 17 (22) n (%); Mucosal inflammation, Grade 1 [4, 7]: 7 (9) n (%); Mucosal inflammation, Grade 2 [4, 7]: 1 (1) n (%); Mucosal inflammation, Grade 3 [4, 7]: 0 n (%); Mucosal inflammation, Grade 4 [4, 7]: 0 n (%); Mucosal inflammation, Total [4, 7]: 8 (10) n (%); Nausea, Grade 1 [4, 7]: 42 (55) n (%); Nausea, Grade 2 [4, 7]: 4 (5) n (%); Nausea, Grade 3 [4, 7]: 1 (1) n (%); Nausea, Grade 4 [4, 7]: 0 n (%); Nausea, Total [4, 7]: 47 (61) n (%); Peripheral edema, Grade 1 [4, 7]: 9 (12) n (%); Peripheral edema, Grade 2 [4, 7]: 0 n (%); Peripheral edema, Grade 3 [4, 7]: 0 n (%); Peripheral edema, Grade 4 [4, 7]: 0 n (%); Peripheral edema, Total [4, 7]: 9 (12) n (%); Pyrexia, Grade 1 [4, 7]: 10 (13) n (%); Pyrexia, Grade 2 [4, 7]: 2 (3) n (%); Pyrexia, Grade 3 [4, 7]: 0 n (%); Pyrexia, Grade 4 [4, 7]: 0 n (%); Pyrexia, Total [4, 7]: 12 (16) n (%); Rash, Grade 1 [4, 7]: 8 (10) n (%); Rash, Grade 2 [4, 7]: 8 (10) n (%); Rash, Grade 3 [4, 7]: 1 (1) n (%); Rash, Grade 4 [4, 7]: 0 n (%); Rash, Total [4, 7]: 17 (22) n (%); Urinary tract infection, Grade 1 [4, 7]: 6 (8) n (%); Urinary tract infection, Grade 2 [4, 7]: 6 (8) n (%); Urinary tract infection, Grade 3 [4, 7]: 0 n (%); Urinary tract infection, Grade 4 [4, 7]: 0 n (%); Urinary tract infection, Total [4, 7]: 12 (16) n (%); Vomiting, Grade 1 [4, 7]: 29 (38) n (%); Vomiting, Grade 2 [4, 7]: 3 (4) n (%); Vomiting, Grade 3 [4, 7]: 1 (1) n (%); Vomiting, Grade 4 [4, 7]: 0 n (%); Vomiting, Total [4, 7]: 33 (43) n (%); Weight decreased, Grade 1 [4, 7]: 12 (16) n (%); Weight decreased, Grade 2 [4, 7]: 5 (6) n (%); Weight decreased, Grade 3 [4, 7]: 0 n (%); Weight decreased, Grade 4 [4, 7]: 0 n (%); Weight decreased, Total [4, 7]: 17 (22) n (%); dose reductions for diarrhea ([4]; at the RP2D): 2 patients; dose reductions for rash ([4]; at the RP2D): 3 patients; grade 3 hyperglycemia ([4]; at the RP2D (75 mg qd), % of patients): 4%; patients withdrawn as a result of an AE ([4]; of 77 enrolled (17%), at study completion): 13 patients; recommended phase II dose (RP2D) ([4]; once-daily dosing, oral): 75 mg; maximum tolerated dose (MTD) ([4]; qd dosing): 75 mg; Ki (AKT3): 1.5 nM; Ki (AKT1): 0.066 nM; time to reach steady-state ([5]; continuous qd dosing): approximately 14 days; concentration at 24 h ([5]; human, plasma, oral, 20 mg, C24, repeat dose 20 mg once daily (n = 1), day 8): 42.1 ng/mL; Cmax ([5]; human, plasma, oral, 20 mg, Cmax, repeat dose 20 mg once daily (n = 1), day 8): 90.3 ng/mL; Tmax ([5]; human, plasma, oral, 20 mg, Tmax, repeat dose 20 mg once daily (n = 1), day 8): 3 h; Tmax ([5]; human, plasma, oral, median Tmax, repeat dose, generally): 2 to 4 h; CV% in exposure, AUC(0–24) [5, 8]: 52%; CV% in exposure, Cmax [5, 8]: 50%
